For 39 compounds, IC50 results are on record in ChEMBL document CHEMBL1138867, “Design, synthesis, potency, and cytoselectivity of anticancer agents derived by parallel synthesis from alpha-aminosuberic acid” (J Med Chem, 2006).

As usually defined, the IC50 is the concentration at which inhibition is half-maximal. Low readings indicate higher potency, high ones lower potency.

What all share (type): functional, cell-based
The test system of assay [1] is NFF. Description: Antiproliferative activity against human NFF cells. The procedure, abridged: (§1)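 Cells cultured in RPMI 1640 with 10% heat-inactivated FCS, 3 mM HEPES, 5% CO2, 37 °C; NFF are primary neonatal foreskin fibroblasts. Cells were seeded at 5 × 10^3/well and left to adhere overnight. They were exposed to compound for 24 h, then the medium was replaced and cells grown a further 72 h. Survival was read by SRB staining at 564 nm, giving IC50.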

The subject of assay [2] is MM96L. Description: Antiproliferative activity against human MM96L cells. Summed up: as §1
Assay [3] relates to SK-MEL-28. The assay can be described thus: Antiproliferative activity against human SK-Mel-28 cells. Summed up: as §1
Assay [4] concerns A549. The assay can be described thus: Antiproliferative activity against human A549 cells. The procedure, abridged:
as §1

Assay [5] relates to DU-145. Description: Antiproliferative activity against human DU145 cells. Summed up:
as §1

Assay [6] concerns HOP-62. The assay can be described thus: Antiproliferative activity against human HOP62 cells. The procedure, abridged:
as §1

Assay [7] deals with HT-29. The assay can be described thus: Antiproliferative activity against human HT29 cells. The procedure, abridged:
as §1

In assay [8] the test system is MCF7. Description: Antiproliferative activity against human MCF7 cells. Summed up:
as §1

The test system of assay [9] is SK-MEL-5. Description: Antiproliferative activity against human SK-Mel-5 cells. The procedure, abridged:
as §1

Assay [10] in a line: Antiproliferative activity against human H520 cells. As to conditions: NCI-H520. The procedure, abridged: as §1
Assay [11] relates to T47D. The assay can be described thus: Antiproliferative activity against human T-47D cells. The procedure, abridged: as §1
Assay [12] has as its system C180-13S. The assay can be described thus: Antiproliferative activity against human C180-13S cells. The procedure, abridged: as §1
Assay [13] in a line: Antiproliferative activity against human JAM cells. Summed up: as §1
Assay [14] has as its system PC-3. Description: Antiproliferative activity against human PC3 cells. The procedure, abridged: as §1
For assay [15], the system named is COLO 205. The assay can be described thus: Antiproliferative activity against human Colo205 cells. Summed up: as §1

Regarding `O=C(CCCCC[C@H](NC(=O)OCC1c2ccccc2-c2ccccc21)C(=O)NCc1ccccc1)NO`, the IC50 in [1] came to 5370 nM; in [2] it was 3200 nM.
For `O=C(CCCCC[C@H](NC(=O)c1cc2ccccc2[nH]1)C(=O)NCc1ccccc1)NO` the same measures were 1260 nM and 250 nM.
As for `O=C(CCCCC[C@H](NC(=O)OCc1ccccc1)C(=O)Nc1cccc2cccnc12)NO`, the half-inhibitory concentration (IC50) was 452 nM in assay [1]; 43 nM in [2]; 146 nM in assay [3]; 248 nM in assay [4]; 131 nM in [5]; 226 nM in [6]. Moreover, the IC50 in assay [7] was 334 nM; in assay [8], 122 nM; in assay [9], 70 nM; in [10] it was 118 nM; in assay [11], 93 nM; in assay [12], 124 nM. The 50% inhibitory concentration (IC50) in [13] worked out at 194 nM; in assay [14], 528 nM; in [15] it was 122 nM.
Regarding `O=C(/C=C/c1ccccc1)N[C@@H](CCCCCC(=O)NO)C(=O)Nc1cccc2cccnc12`, the IC50 in assay [1] turned out to be 1240 nM; in assay [2], 21 nM; in [3] it was 37 nM; in assay [4], 73 nM; in assay [5], 30 nM; in assay [6], 65 nM. Also, the IC50 in assay [7] was determined as 99 nM; in assay [8] it was 17 nM; in assay [9], 29 nM; in assay [10], 27 nM; in assay [11], 20 nM; in [12] it was 28 nM. Besides, the IC50 came to 49 nM in [13], 109 nM in assay [14] and 141 nM in assay [15].
As for `O=C(CCCCC[C@H](NC(=O)c1ccc(Br)cc1)C(=O)NCc1ccccn1)NO`, the IC50 is 2090 nM in assay [1] and 1150 nM in [2].
The corresponding values for `O=C(CCCCC[C@H](NC(=O)C12CC3CC(CC(C3)C1)C2)C(=O)NCc1ccccc1)NO` are 7130 nM and 3950 nM.
The corresponding values for `O=C(CCCCCC(NC(=O)c1ccc([N+](=O)[O-])cc1)C(=O)NCc1ccccc1)NO` (stereo not drawn) are 9000 nM and 6000 nM.
`O=C(CCCCCC(NC(=O)c1ccco1)C(=O)NCc1ccccc1)NO` (stereo not drawn): the IC50 is 4600 nM in assay [1] and 200 nM in assay [2].
The corresponding values for `CN(C)c1ccc(C(=O)N[C@@H](CCCCCC(=O)NO)C(=O)NCc2ccccn2)cc1` are 33000 nM and 3600 nM.
The corresponding values for `O=C(/C=C/c1ccccc1)N[C@@H](CCCCCC(=O)NO)C(=O)NCc1ccccc1` are 4010 nM and 460 nM.
For `O=C(CCCCC[C@H](NC(=O)Cc1ccc(-c2ccccc2)cc1)C(=O)NCc1ccccc1)NO`, the values for the IC50 in assay [1] and in [2] were 5130 nM and 2360 nM, respectively.
On to `O=C(CCCCC[C@H](NC(=O)c1cc2ccccc2[nH]1)C(=O)NC1(Cc2ccccc2)CCCC1)NO`, for which the IC50 was determined as 1600 nM in [1] and 900 nM in [2].
The corresponding values for `O=C(CCCCC[C@H](NC(=O)c1ccc(Br)cc1)C(=O)NCc1ccncc1)NO` are 5240 nM and 830 nM.
The corresponding values for `CN(C)c1ccc(NC(=O)[C@H](CCCCCC(=O)NO)NC(=O)OCc2ccccc2)cc1` are 650 nM and 610 nM.
As to `CC(C)COC(=O)N[C@@H](CCCCCC(=O)NO)C(=O)Nc1cccc2cccnc12`, the IC50 is 81 nM in [1]; 23 nM in assay [2]; 170 nM in assay [3]; 291 nM in assay [4]; 130 nM in assay [5]; 267 nM in assay [6]. Besides, the IC50 turned out to be 360 nM in assay [7]; 138 nM in [8]; 100 nM in assay [9]; 129 nM in assay [10]; 198 nM in assay [11]; 149 nM in [12]. Also, the IC50 in [13] is 221 nM; in [14] it was 651 nM; in [15] it was 395 nM.
On to `CN(C)c1ccc(C(=O)N[C@H](CCCCCC(=O)NO)C(=O)NCc2ccccc2)cc1`, for which the IC50 in [1] was determined as 1000 nM; in [2], 160 nM.
With `O=C(/C=C/c1c[nH]c2ccccc12)N[C@@H](CCCCCC(=O)NO)C(=O)NCc1ccccc1`, the IC50 turned out to be 10400 nM in assay [1] and 3240 nM in assay [2].
For `COc1ccc(CCNC(=O)C(CCCCCC(=O)NO)NC(=O)c2ccco2)cc1` (stereo not drawn) the same measures were 1300 nM and 970 nM.
For `O=C(CCCCC[C@H](NC(=O)CCCc1c[nH]c2ccccc12)C(=O)NCc1ccccc1)NO` the same measures were 7030 nM and 1850 nM.
As for `CC(C)CCNC(=O)C(CCCCCC(=O)NO)NC(=O)c1ccco1` (stereo not drawn), the IC50 in assay [1] was determined as 4400 nM; in assay [2] it was 1500 nM.
For `CN(C)c1ccc(NC(=O)[C@H](CCCCCC(=O)NO)NC(=O)c2ccc(C(F)(F)F)cc2)cc1`, the IC50 in [1] amounted to 400 nM; in [2], 220 nM.
For `O=C(CCCCC[C@H](NC(=O)OCc1ccccc1)C(=O)NC1CCCc2ccccc21)NO` (stereo partly drawn) the same measures were 1700 nM and 1700 nM.
The corresponding values for `O=C(CCCCCC(NC(=O)c1cccnc1)C(=O)NCc1ccccc1)NO` (stereo not drawn) are 24000 nM and 9500 nM.
The corresponding values for `O=C(CCCCC[C@H](NC(=O)OCc1ccccc1)C(=O)NCc1ccncc1)NO` are 23300 nM and 4320 nM.
Turning to `O=C(CCCCC[C@H](NC(=O)c1ccc(Br)cc1)C(=O)Nc1ccc(-c2ccccc2)cc1)NO`, the IC50 in assay [1] worked out at 190 nM; in assay [2], 70 nM; in [3] it was 168 nM; in [4] it was 335 nM; in [5] it was 149 nM; in assay [6], 261 nM. The IC50 was 307 nM in assay [7]; 149 nM in [8]; 102 nM in assay [9]; 117 nM in [10]; 197 nM in assay [11]; 158 nM in assay [12]. Besides, the IC50 came out at 182 nM in [13], 531 nM in [14] and 272 nM in assay [15].
Turning to `O=C(CCCCC[C@H](NC(=O)OCc1ccccc1)C(=O)NCc1ccccc1)NO`, the half-maximal inhibitory concentration (IC50) in assay [1] and in [2] was 1520 nM throughout.
Turning to `CC(C)CCNC(=O)C(CCCCCC(=O)NO)NC(=O)c1cccnc1` (stereo not drawn), the values for the 50% inhibitory concentration (IC50) in assay [1] and in assay [2] were 12000 nM and 9000 nM, respectively.
The corresponding values for `O=C(CCCCC[C@H](NC(=O)c1cc2c(O)cccc2[nH]1)C(=O)NCc1ccccc1)NO` are 2210 nM and 330 nM.
For `O=C(CCCCC[C@H](NC(=O)Cc1c[nH]c2ccccc12)C(=O)NCc1ccccc1)NO` the same measures were more than 2200 nM and 330 nM.
As to `O=C(CCCCC[C@H](NC(=O)c1ccc(C(F)(F)F)cc1)C(=O)NCc1ccccc1)NO`, the IC50 was 1610 nM in [1] and 660 nM in [2].
Take `CN(C)c1ccc(NC(=O)[C@H](CCCCCC(=O)NO)NC(=O)/C=C/c2ccccc2)cc1`: the IC50 in assay [1] is 240 nM; in [2] it was 160 nM.
The corresponding values for `O=C(CCCCC[C@H](NC(=O)c1ccc(C(F)(F)F)cc1)C(=O)Nc1cccc2cccnc12)NO` are 696 nM and 258 nM.
For `CN(C)c1ccc(C(=O)N[C@@H](CCCCCC(=O)NO)C(=O)NC2(Cc3ccccc3)CCCC2)cc1` the same measures were 3000 nM and 900 nM.
For `O=C(CCCCC[C@H](NC(=O)OCc1ccccc1)C(=O)Nc1ccc(-c2ccccc2)cc1)NO` the same measures were 2200 nM and 330 nM.
For the compound `O=C(CCCCC[C@H](NC(=O)c1cccs1)C(=O)NCc1ccccc1)NO`, the results for the IC50 in [1] and in [2] were 5200 nM and 890 nM, respectively.
As for `O=C(CCCCC[C@H](NC(=O)c1cc2c(Br)cccc2[nH]1)C(=O)NCc1ccccc1)NO`, the results for the IC50 in assay [1] and in assay [2] were 1940 nM and 490 nM, respectively.
For `O=C(CCCCC[C@H](NC(=O)c1ccc(Br)cc1)C(=O)NCc1ccccc1)NO` the same measures were 5860 nM and 1990 nM.
Consider `CN(C)c1ccc(C(=O)N[C@@H](CCCCCC(=O)NO)C(=O)Nc2cccc3cccnc23)cc1`, for which the IC50 was 570 nM in [1]; 20 nM in assay [2]; 73 nM in [3]; 148 nM in assay [4]; 61 nM in [5]; 137 nM in assay [6]. For the same compound, the IC50 in assay [7] was found to be 178 nM; in assay [8], 35 nM; in [9], 32 nM; in [10], 63 nM; in [11], 45 nM; in [12], 65 nM. For the same compound, the IC50 worked out at 85 nM in [13], 220 nM in assay [14] and 223 nM in assay [15].
On to `CN(C)c1ccc(C(=O)NC(CCCCCC(=O)NO)C(=O)NC2CCCc3ccccc32)cc1` (stereo not drawn), for which the IC50 stood at 1810 nM in [1] and 300 nM in assay [2].
